Calls of active or inactive are those of the source. The calls are words filed in the database; no cut-off is given here.
How the values were obtained:
MCF7 [1] = experiment: Enhancement of growth of estrogen receptor positive MCF7 cells at 5 uM after 48 hrs by MTT assay relative to DMSO; assay type: functional, cell-based; settings: Homo sapiens
Outline: (§1)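 Cells were seeded, left to attach for 24 h, then switched to phenol red-free DMEM with 5% charcoal-stripped FBS. After a further 24 h, compound was added at 5 µM in DMSO (final DMSO ≤0.1%) and incubated 48 h. Viability was read as absorbance at 570 nm by MTT-type kit and expressed relative to DMSO, mean of three determinations.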

[2] = molecular target: T1, Estrogen receptor (Homo sapiens) (UniProt P03372); experiment: Displacement of ES2 ligand from human recombinant ERalpha relative to tamoxifen
T1 sequence (whole entry): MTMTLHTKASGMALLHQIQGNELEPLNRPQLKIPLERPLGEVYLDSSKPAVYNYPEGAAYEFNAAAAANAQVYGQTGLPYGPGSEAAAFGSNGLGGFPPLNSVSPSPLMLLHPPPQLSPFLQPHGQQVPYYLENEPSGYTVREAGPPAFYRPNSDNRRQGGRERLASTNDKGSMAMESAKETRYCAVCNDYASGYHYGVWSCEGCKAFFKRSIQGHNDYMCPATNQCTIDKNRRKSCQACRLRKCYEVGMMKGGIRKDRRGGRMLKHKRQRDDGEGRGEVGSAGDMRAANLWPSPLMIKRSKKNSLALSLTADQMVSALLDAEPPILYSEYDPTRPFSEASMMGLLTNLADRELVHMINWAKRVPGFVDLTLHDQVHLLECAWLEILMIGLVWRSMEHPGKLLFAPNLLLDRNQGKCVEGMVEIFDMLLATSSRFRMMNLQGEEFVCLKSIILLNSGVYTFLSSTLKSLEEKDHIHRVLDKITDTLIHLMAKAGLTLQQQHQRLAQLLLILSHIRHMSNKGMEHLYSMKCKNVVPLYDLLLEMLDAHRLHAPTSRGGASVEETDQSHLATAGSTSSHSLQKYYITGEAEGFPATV
Outline: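 Fluorescence polarization competition assay. Recombinant hERa (7 nM) was preincubated with fluorescent estrogenic probe ES2 (1 nM) in screening buffer, then combined with serial DMSO dilutions of test molecule. After 1 h at room temperature, polarization was read (ex 495 nm, em 535 nm).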

[3] = molecular target: T1, Estrogen receptor (Homo sapiens); experiment: Agonist activity at human recombinant ERalpha expressed in MCF7 cells assessed as ERE-driven transactivation at 2.5 uM by luciferase reporter assay relative to DMSO; assay type: functional, cell-based
Outline: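 MCF-7 cells in phenol red-free DMEM with 10% charcoal-stripped FBS, plated in triplicate, transfected 24 h later with pCMV-hERa, 3x-ERE-TATA-Luc and pCMV-b. Test compound (2.5 µM) or DMSO added after transfection; lysed after 24 h. Luciferase normalized to b-galactosidase; reported as ratio of compound RLA to DMSO RLA, mean of three determinations.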

MDA-MB-231 = experiment: Cell viability of estrogen receptor negative MDA-MB-231 cells at 5 uM after 48 hrs by MTT assay relative to DMSO; assay type: functional, Homo sapiens; outline: as §1
MCF7 [4] = experiment: Cell viability of estrogen receptor positive MCF7 cells at 5 uM after 48 hrs by MTT assay relative to DMSO; assay type: functional, Homo sapiens; outline: as §1
[5] = molecular target: T2, Progesterone receptor (Homo sapiens) (UniProt P06401); experiment: Antagonist activity at human PR in T47D cells assessed as MMTV-driven transactivation at 5 uM by luciferase reporter assay relative to progesterone; assay type: functional, cell-based; design: scale not given: the % may be the effect or the level left
T2 sequence (whole entry): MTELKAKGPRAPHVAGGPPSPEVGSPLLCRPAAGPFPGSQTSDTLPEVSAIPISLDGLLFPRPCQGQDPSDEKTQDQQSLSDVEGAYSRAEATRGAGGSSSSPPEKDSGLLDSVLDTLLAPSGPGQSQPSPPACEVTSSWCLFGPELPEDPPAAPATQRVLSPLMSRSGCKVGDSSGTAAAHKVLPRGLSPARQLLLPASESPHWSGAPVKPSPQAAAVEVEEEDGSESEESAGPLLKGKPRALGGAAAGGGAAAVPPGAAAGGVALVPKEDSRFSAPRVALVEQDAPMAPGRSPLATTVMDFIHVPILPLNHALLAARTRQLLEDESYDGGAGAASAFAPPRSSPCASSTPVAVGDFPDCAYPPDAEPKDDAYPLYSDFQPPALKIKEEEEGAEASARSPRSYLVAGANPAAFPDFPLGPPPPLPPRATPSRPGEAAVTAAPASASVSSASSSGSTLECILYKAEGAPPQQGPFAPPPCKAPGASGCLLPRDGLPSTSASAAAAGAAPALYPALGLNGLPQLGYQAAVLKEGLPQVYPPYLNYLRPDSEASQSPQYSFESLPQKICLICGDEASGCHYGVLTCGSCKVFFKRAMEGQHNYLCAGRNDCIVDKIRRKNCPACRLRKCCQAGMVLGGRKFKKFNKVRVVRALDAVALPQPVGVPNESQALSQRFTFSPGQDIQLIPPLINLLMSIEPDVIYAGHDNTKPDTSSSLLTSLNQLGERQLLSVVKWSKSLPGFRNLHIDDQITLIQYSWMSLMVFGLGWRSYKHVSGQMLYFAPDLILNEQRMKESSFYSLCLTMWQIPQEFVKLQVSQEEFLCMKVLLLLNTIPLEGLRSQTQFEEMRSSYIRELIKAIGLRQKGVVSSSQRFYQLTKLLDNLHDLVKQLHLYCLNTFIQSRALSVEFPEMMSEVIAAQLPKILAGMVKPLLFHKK
Outline: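 T47D cells in phenol red-free RPMI + 10% charcoal-stripped FBS, 3 × 10⁵ cells/well in triplicate. After 24 h, transfected with pCMV-hPR, pMMTV-Luc reporter and pCMV-β normaliser. Treated for 24 h in the presence of 1 nM progesterone. MMTV-driven luciferase measured on lysate and normalised to β-galactosidase luminescence.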

[6] = molecular target: T1, Estrogen receptor (Homo sapiens); experiment: Agonist activity at human ERalpha in T47D cells assessed as enhancement of AP1-driven transactivation at 5 uM by luciferase reporter assay relative to DMSO; assay type: functional, cell-based
Outline: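 T47D cells grown in RPMI 1640 + 10% FBS, plated in triplicate at 3 × 10⁵ cells/well in phenol red-free RPMI + 10% charcoal-stripped FBS. After 24 h, transfected with pCMV-hERa, AP1-Luc reporter and pCMV-β (β-gal normalisation). Compound at 5 µM or DMSO for 24 h. Luciferase read and normalised to β-gal. Result expressed as RLA of compound/RLA of DMSO.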

Row | SMILES | Activity (MCF7 [1]) | relative binding affinity (RBA) [2] | other results
1 | CCCCNC(=O)CCCCCCCCCCOC[C@@H]1Cc2ccccc2CN1C(=O)c1cccc(F)c1 | inactive | 0.287 | 
2 | CCCCNC(=O)CCCCCCCCCCOC[C@@H]1Cc2ccccc2CN1C(=O)Cc1cccc(F)c1 | inactive | 0.267 | Activity [3]: Active
3 | CC/C(=C(\c1ccccc1)c1ccc(OCCN(C)C)cc1)c1ccccc1 [TAMOXIFEN] | inactive |  | Activity (MDA-MB-231): 0.65; Activity (MCF7 [4]): 0.43
4 | CCCCNC(=O)CCCCCCCCCCOC[C@@H]1Cc2ccccc2CN1C(=O)c1cccc(C)c1 | inactive | 0.156 | Activity [3]: Active
5 | CCCCNC(=O)CCCCCCCCCCOC[C@@H]1Cc2ccccc2CN1C(=O)c1cccc(O)c1 | inactive | 5 | Activity (MDA-MB-231; Homo sapiens): inactive; Activity (MCF7 [4]): 0.48
6 | CCCCNC(=O)CCCCCCCCCCOC[C@@H]1Cc2ccccc2CN1C(=O)c1ccccc1F | inactive | 0.225 | 
7 | CCCCNC(=O)CCCCCCCCCCOC[C@@H]1Cc2ccccc2CN1C(=O)c1cccc(Cl)c1 | inactive | 0.156 | Activity [5]: 54%; Activity [6]: Active
8 | C[C@]12CC[C@@H]3c4ccc(O)cc4C[C@@H](CCCCCCCCC[S+]([O-])CCCC(F)(F)C(F)(F)F)[C@H]3[C@@H]1CC[C@@H]2O (stereo not given in full) |  |  | Activity [5]: 48%
9 | CCCCNC(=O)CCCCCCCCCCOC[C@@H]1Cc2ccccc2CN1C(=O)c1ccc(C)cc1 | inactive | 0.132 | Activity [3]: Active
10 | CCCCNC(=O)CCCCCCCCCCOC[C@@H]1Cc2ccccc2CN1C(=O)c1ccc(OC)cc1 | inactive | 0.14 | 
11 | CCCCNC(=O)CCCCCCCCCCOC[C@@H]1Cc2ccccc2CN1C(=O)c1ccc(F)cc1 | inactive | 0.264 | 
12 | CCCCCCCCNC(=O)CCCCCCCCCCOC[C@@H]1Cc2ccccc2CN1C(=O)c1cccc(F)c1 | inactive | 0.177 | 
13 | CCCCNC(=O)CCCCCCCCCCOC[C@@H]1Cc2ccccc2CN1C(=O)c1ccc(O)cc1 | inactive | 1.79 | 
14 | CCCCNC(=O)CCCCCCCCCCOC[C@@H]1Cc2ccccc2CN1C(=O)c1cccc(OC)c1 | inactive | 0.192 | 
